Measured values published in ChEMBL document CHEMBL1131301, “Tyrosine kinase inhibitors. 14. Structure-activity relationships for methylamino-substituted derivatives of 4-[(3-bromophenyl)amino]-6-(methylamino)-pyrido[3,4-d]pyrimidine (PD 158780), a potent and specific inhibitor of the tyrosine kinase activity of receptors for the EGF family of growth factors” (J Med Chem, 1998).
Converted amounts (≈) assume the structure as drawn. One block for each molecule: values may come before it.

Tests used:
[1] = molecular target: T1, Epidermal growth factor receptor (Homo sapiens, UniProt P00533); experiment: Inhibition of autophosphorylation of epidermal growth factor receptor in A431 cells in culture
T1 sequence (P00533 whole entry): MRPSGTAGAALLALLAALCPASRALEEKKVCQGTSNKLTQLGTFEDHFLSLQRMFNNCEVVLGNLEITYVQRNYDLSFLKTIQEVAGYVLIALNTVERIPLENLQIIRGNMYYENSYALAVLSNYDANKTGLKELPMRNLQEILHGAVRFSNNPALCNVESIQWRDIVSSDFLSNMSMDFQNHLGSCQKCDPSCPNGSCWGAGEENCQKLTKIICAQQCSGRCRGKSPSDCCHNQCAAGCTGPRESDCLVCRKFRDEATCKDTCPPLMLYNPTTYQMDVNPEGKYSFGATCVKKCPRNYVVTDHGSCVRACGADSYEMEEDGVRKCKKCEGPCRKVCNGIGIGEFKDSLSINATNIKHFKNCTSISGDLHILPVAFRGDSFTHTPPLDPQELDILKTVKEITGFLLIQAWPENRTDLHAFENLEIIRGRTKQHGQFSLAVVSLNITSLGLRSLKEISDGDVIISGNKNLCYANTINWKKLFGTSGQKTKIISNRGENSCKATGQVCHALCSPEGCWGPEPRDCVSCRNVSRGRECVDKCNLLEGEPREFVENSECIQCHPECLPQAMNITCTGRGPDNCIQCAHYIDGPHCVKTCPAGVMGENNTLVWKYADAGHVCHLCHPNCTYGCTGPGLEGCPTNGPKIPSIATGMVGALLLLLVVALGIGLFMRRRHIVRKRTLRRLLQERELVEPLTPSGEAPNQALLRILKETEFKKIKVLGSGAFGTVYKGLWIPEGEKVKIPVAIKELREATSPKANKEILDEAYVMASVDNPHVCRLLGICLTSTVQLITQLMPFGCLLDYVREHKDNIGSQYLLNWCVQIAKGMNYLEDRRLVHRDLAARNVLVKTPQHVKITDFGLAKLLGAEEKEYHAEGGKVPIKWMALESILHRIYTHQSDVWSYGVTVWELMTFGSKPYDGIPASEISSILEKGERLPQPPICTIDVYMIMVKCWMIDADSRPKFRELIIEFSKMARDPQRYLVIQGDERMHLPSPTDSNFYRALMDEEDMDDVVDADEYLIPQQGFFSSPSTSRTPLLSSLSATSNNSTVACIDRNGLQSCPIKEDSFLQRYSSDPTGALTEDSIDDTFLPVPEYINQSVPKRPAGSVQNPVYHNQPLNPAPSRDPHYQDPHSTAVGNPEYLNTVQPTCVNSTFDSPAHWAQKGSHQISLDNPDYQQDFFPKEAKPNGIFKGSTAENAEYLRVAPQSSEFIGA

[2] = Aqueous solubility ([…] degree C); format: physicochemical; details: for solubility: water, read-out: S; for S: buffer
[3] = molecular target: T1, Epidermal growth factor receptor; experiment: Inhibit of phosphorylation of a tyrosine/glutamic acid copolymer by epidermal growth factor receptor prepared from human A431 carcinoma cell vesicles by immunoaffinity chromatography.
[4] = molecular target: T1, Epidermal growth factor receptor; experiment: Inhibition of EGF-dependent autophosphorylation of EGF-R in A431 cells
[5] = molecular target: T1, Epidermal growth factor receptor; experiment: (§1) Inhibition of tyrosine/glutamic acid copolymer phosphorylation by epidermal growth factor receptor prepared of human A431
[6] = molecular target: T1, Epidermal growth factor receptor; experiment: as §1; remark: listed apart in the source
[7] = molecular target: Fibroblast growth factor receptor (Homo sapiens, UniProt P22607+P11362+P22455+P21802); experiment: Inhibition of fibroblast growth factor receptor(FGFR); format: functional
Insulin receptor = Insulin receptor (Homo sapiens, UniProt P06213); experiment: Inhibition of insulin receptor(IR); format: functional
Chain of Insulin receptor (P06213 28-758 limits assumed): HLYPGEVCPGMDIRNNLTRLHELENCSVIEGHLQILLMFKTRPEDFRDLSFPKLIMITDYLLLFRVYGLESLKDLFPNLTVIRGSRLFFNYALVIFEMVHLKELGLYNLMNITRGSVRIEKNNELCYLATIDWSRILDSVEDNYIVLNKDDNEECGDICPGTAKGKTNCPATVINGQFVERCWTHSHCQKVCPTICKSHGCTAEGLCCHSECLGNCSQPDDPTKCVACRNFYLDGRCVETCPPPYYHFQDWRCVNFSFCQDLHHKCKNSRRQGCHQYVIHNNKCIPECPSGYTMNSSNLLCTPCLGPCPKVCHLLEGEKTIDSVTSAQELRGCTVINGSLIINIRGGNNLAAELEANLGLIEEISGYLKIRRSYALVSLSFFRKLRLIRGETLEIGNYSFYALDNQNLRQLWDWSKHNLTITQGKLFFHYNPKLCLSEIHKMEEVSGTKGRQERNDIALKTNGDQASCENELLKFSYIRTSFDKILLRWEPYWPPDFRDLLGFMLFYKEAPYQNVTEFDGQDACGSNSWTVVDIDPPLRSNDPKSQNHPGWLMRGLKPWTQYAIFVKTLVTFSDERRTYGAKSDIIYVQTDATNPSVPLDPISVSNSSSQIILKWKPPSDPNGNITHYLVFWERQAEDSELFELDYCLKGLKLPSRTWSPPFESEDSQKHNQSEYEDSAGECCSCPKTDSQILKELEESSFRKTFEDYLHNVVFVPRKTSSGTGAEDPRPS
Chain of Insulin receptor (P06213 763-1382 limits assumed): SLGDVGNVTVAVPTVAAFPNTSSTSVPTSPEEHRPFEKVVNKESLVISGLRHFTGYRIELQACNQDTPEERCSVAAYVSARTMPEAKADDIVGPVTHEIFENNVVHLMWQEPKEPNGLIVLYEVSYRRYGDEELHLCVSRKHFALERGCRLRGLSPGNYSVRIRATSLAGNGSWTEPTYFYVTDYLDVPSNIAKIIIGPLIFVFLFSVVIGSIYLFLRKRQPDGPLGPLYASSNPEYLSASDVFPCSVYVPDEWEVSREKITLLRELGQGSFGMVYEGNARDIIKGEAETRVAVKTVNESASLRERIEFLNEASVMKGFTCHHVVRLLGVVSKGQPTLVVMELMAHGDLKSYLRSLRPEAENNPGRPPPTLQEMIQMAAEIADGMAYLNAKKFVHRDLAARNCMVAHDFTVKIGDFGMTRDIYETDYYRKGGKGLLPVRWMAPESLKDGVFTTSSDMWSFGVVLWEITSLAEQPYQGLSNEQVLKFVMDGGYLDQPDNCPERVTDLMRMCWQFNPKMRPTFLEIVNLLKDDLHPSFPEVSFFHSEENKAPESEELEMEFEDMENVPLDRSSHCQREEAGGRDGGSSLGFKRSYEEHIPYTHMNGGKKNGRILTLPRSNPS

[8] = molecular target: Receptor tyrosine-protein kinase erbB-2 (Homo sapiens, UniProt P04626); experiment: Inhibition of heregulin-dependent autophosphorylation of ErbB2 receptor in MDA-MB-453 cells; format: functional, cell-based
Chain of Receptor tyrosine-protein kinase erbB-2 (P04626 whole entry, the tested form may be a part): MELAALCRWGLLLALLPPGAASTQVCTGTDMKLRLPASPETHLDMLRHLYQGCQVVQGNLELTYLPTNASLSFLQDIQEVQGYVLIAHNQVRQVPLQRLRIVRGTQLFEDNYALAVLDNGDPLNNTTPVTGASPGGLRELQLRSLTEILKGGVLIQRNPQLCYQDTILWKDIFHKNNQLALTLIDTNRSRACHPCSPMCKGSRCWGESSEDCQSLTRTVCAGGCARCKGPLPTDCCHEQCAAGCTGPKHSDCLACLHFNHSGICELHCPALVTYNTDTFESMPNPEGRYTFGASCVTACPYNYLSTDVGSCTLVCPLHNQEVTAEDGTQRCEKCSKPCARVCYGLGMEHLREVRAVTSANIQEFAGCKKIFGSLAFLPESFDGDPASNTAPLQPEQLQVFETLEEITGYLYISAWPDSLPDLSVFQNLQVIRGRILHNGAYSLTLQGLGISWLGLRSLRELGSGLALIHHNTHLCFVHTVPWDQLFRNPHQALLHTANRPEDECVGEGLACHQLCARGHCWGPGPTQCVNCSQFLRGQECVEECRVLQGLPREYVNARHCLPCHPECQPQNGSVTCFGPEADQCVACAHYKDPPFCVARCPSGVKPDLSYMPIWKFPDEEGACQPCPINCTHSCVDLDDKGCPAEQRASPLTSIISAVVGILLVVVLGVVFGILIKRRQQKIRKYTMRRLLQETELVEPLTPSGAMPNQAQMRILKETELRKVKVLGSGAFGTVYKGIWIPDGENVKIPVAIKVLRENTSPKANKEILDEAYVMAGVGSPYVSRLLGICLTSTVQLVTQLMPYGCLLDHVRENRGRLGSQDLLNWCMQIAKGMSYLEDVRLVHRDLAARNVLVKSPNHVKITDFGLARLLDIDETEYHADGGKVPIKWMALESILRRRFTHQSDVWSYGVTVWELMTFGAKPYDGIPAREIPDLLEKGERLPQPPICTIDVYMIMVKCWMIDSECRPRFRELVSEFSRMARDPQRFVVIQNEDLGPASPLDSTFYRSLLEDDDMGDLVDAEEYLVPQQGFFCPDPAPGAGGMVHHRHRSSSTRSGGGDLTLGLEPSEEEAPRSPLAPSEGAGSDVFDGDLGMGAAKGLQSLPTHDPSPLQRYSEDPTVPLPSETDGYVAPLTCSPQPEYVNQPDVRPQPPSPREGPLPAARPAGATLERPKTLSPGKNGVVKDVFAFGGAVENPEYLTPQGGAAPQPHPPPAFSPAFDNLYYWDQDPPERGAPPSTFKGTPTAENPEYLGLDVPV

Mus musculus [9] = experiment: Difference in days for treated (T) and control (C) EGFR tumor fragments to reach 750 mg in mice at 200 mg/kg peroral dose, administration days 1-15; format: functional; details: route oral
Mus musculus [10] = experiment: Difference in days for treated (T) and control (C) EGFR tumor fragments to reach 750 mg in mice at 25 mg/kg ip dose, administration days 1-15; format: functional; details: route intraperitoneal
MCF7 [11] = experiment: Difference in days for treated (T) and control (C) MCF-7 tumor fragments to reach 750 mg in mice at 25 mg/kg ip dose, administration days 1-15; format: functional; details: route intraperitoneal
A-431 [12] = experiment: Ratio of treated and control A431 median tumor mass*100% in mice at 25 mg/kg peroral dose, days 7-21 administration; format: functional; details: route intraperitoneal, in the assay text read “intraperitoneal” for “peroral”
Outline: (§2)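 Nude mice (NCr nu/nu, 18-22 g) were randomized and implanted sc with tumor fragments in the right axilla on day 0. Tumor lines were A431 epidermoid, NIH 3T3 fibroblasts transfected with human EGFR, and MCF-7 breast. Dosing was ip or oral, by average cage weight, with 6 mice/dose group. Vehicle was 6% dimethylacetamide/94% 50 mM sodium lactate pH 4.0 (suspension), or isethionate salt in water.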

Mus musculus [13] = experiment: Ratio of treated and control EGFR median tumor mass*100% in mice at 200 mg/kg peroral dose, days 1-15 administration; format: functional; details: route oral; outline: as §2
Mus musculus [14] = experiment: Ratio of treated and control EGFR median tumor mass*100% in mice at 25 mg/kg ip dose, days 1-15 administration; format: functional; details: route intraperitoneal; outline: as §2
MCF7 [15] = experiment: Ratio of treated and control MCF-7 median tumor mass*100% in mice at 25 mg/kg ip dose, days 1-15 administration; format: functional; details: route intraperitoneal; outline: as §2
Mus musculus [16] = experiment: Net reduction in EGFR tumor burden between the first and last treatments in mice at 25 mg/kg ip dose, days 1-15 administration; format: functional; details: route intraperitoneal
Outline: (§3)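 NCr nu/nu nude mice (18-22 g) were randomized and implanted sc with A431 epidermoid, human-EGFR-transfected NIH 3T3 fibroblast, or MCF-7 breast tumor fragments in the right axilla on day 0. Dosing was ip or oral, by average cage weight, with 6 mice per dose group. Log net cell kill is the net reduction in tumor burden between the first and last treatments.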

MCF7 [17] = experiment: Net reduction in MCF-7 tumor burden between the first and last treatments in mice at 25 mg/kg ip dose, days 1-15 administration; format: functional; details: route intraperitoneal; outline: as §3
MCF7 [18] = experiment: Weight change in MCF-7 tumor bearing mice at 25 mg/kg ip dose, days 1-15 administration; format: functional; details: route intraperitoneal
A-431 [19] = experiment: Weight change in A431 tumor bearing mice at 25 mg/kg ip dose, days 7-21 administration; format: functional; details: route intraperitoneal
Mus musculus [20] = experiment: Weight change of EGFR tumor bearing mice at 200 mg/kg peroral dose, days 1-15 administration; format: functional, organism-based; design: dose 200 mg/kg
Mus musculus [21] = experiment: Weight change of EGFR tumor bearing mice at 25 mg/kg ip dose, days 1-15 administration; format: functional; details: route intraperitoneal
[22] = Inhibition of Platelet-derived growth factor receptor (PDGFR); format: functional
[23] = molecular target: Proto-oncogene tyrosine-protein kinase Src (Homo sapiens, UniProt P12931); experiment: Inhibition of c-Src tyrosine kinase; format: functional
Chain of Proto-oncogene tyrosine-protein kinase Src (P12931 2-536 limits assumed): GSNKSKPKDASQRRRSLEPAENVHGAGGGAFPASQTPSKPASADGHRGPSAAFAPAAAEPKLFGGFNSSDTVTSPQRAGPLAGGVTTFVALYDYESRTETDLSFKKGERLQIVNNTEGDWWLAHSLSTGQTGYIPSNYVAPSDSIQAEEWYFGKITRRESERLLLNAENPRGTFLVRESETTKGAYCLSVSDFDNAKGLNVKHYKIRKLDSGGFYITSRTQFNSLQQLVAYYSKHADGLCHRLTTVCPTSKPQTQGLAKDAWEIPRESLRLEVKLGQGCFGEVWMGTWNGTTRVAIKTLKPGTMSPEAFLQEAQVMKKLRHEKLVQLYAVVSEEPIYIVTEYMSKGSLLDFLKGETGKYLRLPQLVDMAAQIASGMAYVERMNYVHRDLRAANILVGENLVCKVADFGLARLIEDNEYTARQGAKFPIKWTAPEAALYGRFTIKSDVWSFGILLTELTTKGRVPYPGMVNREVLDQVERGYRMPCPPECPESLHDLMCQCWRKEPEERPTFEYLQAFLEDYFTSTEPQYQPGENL

Mus musculus [24] = experiment: Log net cell kill of A431 tumor bearing mice at 25 mg/kg intraperitoneal dose, days 7-21 administration
A-431 [25] = experiment: Difference in days for treated (T) and control (C) A431 tumor fragments to reach 750 mg in mice at 25 mg/kg intraperitoneal dose, administration days 7-21

- IC50 [1]: 102 nM
- solubility [2]: 2.5 mM (≈ 998 µg/mL)
- IC50 [3]: 6.4 nM
SMILES: CN1CCN(c2cc3c(Nc4cccc(Br)c4)ncnc3cn2)CC1

- solubility [2]: 0.11 mM (≈ 41.2 µg/mL)
- IC50 [3]: 0.22 nM
SMILES: CN(CCO)c1cc2c(Nc3cccc(Br)c3)ncnc2cn1

- IC50 [1]: 13 nM
- solubility [2]: 12 mM (≈ 4890 µg/mL)
- IC50 [3]: 1.5 nM
SMILES: Brc1cccc(Nc2ncnc3cnc(NCc4cccnc4)cc23)c1

SMILES: CCN(CC)CC(O)CNc1cc2c(Nc3cccc(Br)c3)ncnc2cn1 (configuration not stated)
- IC50 [4]: 28 nM
- IC50 [1]: 28 nM
- solubility [2]: 36 mM (≈ 16000 µg/mL)
- IC50 [5]: 4.6 nM
- IC50 [6]: 4.6 nM
- IC50 [7]: > 50000 nM
- IC50 (Insulin receptor): > 50000 nM
- IC50 [8]: 1100 nM
- T-C (Mus musculus [9]): 0 days
- T-C (Mus musculus [10]): 5 days
- T-C (MCF7 [11]): 3.3 days
- T/C (A-431 [12]): 62%
- T/C (Mus musculus [13]): 94%
- T/C (Mus musculus [14]): 44%
- T/C (MCF7 [15]): 77%
- Net cell kill (Mus musculus [16]): -0.9 log10
- Net cell kill (MCF7 [17]): -0.6 log10
- Weight change (MCF7 [18]): -0.3 g
- Weight change (A-431 [19]): -0.7 g
- Weight change (Mus musculus [20]): Weight gain
- Weight change (Mus musculus [21]): -0.9 g
- IC50 [22]: > 50000 nM
- IC50 [23]: > 50000 nM
- Log net cell kill (Mus musculus [24]): -0.5 log10
- T-C (A-431 [25]): 5 days

- IC50 [1]: 16 nM
- solubility [2]: 30 mM (≈ 12000 µg/mL)
- IC50 [3]: 1.2 nM
SMILES: CN(C)CCCNc1cc2c(Nc3cccc(Br)c3)ncnc2cn1

- solubility [2]: 0.4 mM (≈ 101 µg/mL)
- IC50 [3]: 3.1 nM
SMILES: Cc1cccc(Nc2ncnc3cnc(N)cc23)c1

- S [2]: > 30 mM
- IC50 [3]: 1.3 nM
SMILES: Cc1cccc(Nc2ncnc3cnc(NCCc4c[nH]cn4)cc23)c1

- S [2]: > 35 mM
- IC50 [3]: 1.8 nM
SMILES: Cc1cccc(Nc2ncnc3cnc(NCCCN4CCOCC4)cc23)c1

- IC50 [1]: 9.1 nM
- solubility [2]: 23 mM (≈ 9760 µg/mL)
- IC50 [3]: 1.7 nM
SMILES: Brc1cccc(Nc2ncnc3cnc(NCCCn4ccnc4)cc23)c1

- solubility [2]: 32 mM (≈ 15100 µg/mL)
SMILES: CN1CCN(NCCCNc2cc3c(Nc4cccc(Br)c4)ncnc3cn2)CC1

- IC50 [3]: 0.19 nM
SMILES: CNc1cc2c(Nc3cccc(Cl)c3)ncnc2cn1

- solubility [2]: 5 mM (≈ 1870 µg/mL)
- IC50 [3]: 0.28 nM
SMILES: O=C(O)CNc1cc2c(Nc3cccc(Br)c3)ncnc2cn1

- IC50 [3]: 1.1 nM
SMILES: CNc1cc2c(Nc3cccc(C(F)(F)F)c3)ncnc2cn1

- solubility [2]: 44 mM (≈ 17100 µg/mL)
- IC50 [3]: 0.44 nM
SMILES: CN(CC(=O)O)c1cc2c(Nc3cccc(Br)c3)ncnc2cn1

- IC50 [1]: 27 nM
- S [2]: > 45 mM
- IC50 [3]: 1.7 nM
SMILES: CN(CCO)CCNc1cc2c(Nc3cccc(Br)c3)ncnc2cn1

- solubility [2]: 0.21 mM (≈ 82 µg/mL)
- IC50 [3]: 0.18 nM
SMILES: OCC(O)CNc1cc2c(Nc3cccc(Br)c3)ncnc2cn1 (configuration not stated)
